Measurements as given in ChEMBL document CHEMBL4354828, “Discovery of Taniborbactam (VNRX-5133): A Broad-Spectrum Serine- and Metallo-β-lactamase Inhibitor for Carbapenem-Resistant Bacterial Infections” (J Med Chem, 2020).
pIC50: −log10 of the molar value. In brackets after ≈: the same amount, converted by molar mass.

Columns and labels:
[1] = Inhibition of bacterial IMP-1 using nitrocefin as substrate preincubated for 15 mins followed by susbtrate addition and measured after 10 mins by spectrophotometric method; set-up: species or system Bacteria
[2] = Inhibition of bacterial SHV-5 using cefotaxime as substrate preincubated for 15 mins followed by susbtrate addition and measured after 10 mins by spectrophotometric method; set-up: species or system Bacteria
Pseudomonas aeruginosa [3] = assay: Inhibition of KPC-2/PDC-42 in Pseudomonas aeruginosa CDC-0356 assessed as cefepime antibacterial activity at 8 ug/ml after 16 to 20 hrs by CLSI-based microbroth dilution method (Rvb > […] ug/ml)
[4] = Inhibition of bacterial NDM-1 using cefepime as substrate preincubated for 15 mins followed by susbtrate addition and measured after 10 mins by spectrophotometric method; set-up: species or system Bacteria
Escherichia coli [5] = assay: Inhibition of NDM in Escherichia coli CDC-0452 assessed as meropenem antibacterial activity at 4 ug/ml after 16 to 20 hrs by CLSI-based microbroth dilution method (reference value: […] ug/ml)
[6] = test system: Klebsiella pneumoniae ATCC BAA-1705; assay: Inhibition of KPC-2 in Klebsiella pneumoniae ATCC BAA 1705 assessed as meropenem antibacterial activity at 4 ug/ml after 16 to 20 hrs by CLSI-based microbroth dilution method (reference value: […] ug/ml)
Klebsiella pneumoniae [7] = assay: Inhibition of OXA-232/OXA-9/TEM-1A/CTX-M-15/OXA-1 in Klebsiella pneumoniae CDC-0066 assessed as cefepime antibacterial activity at 8 ug/ml after 16 to 20 hrs by CLSI-based microbroth dilution method (Rvb > […] ug/ml)
[8] = Inhibition of bacterial CMY-2 using nitrocefin as substrate preincubated for 15 mins followed by susbtrate addition and measured after 10 mins by spectrophotometric method; set-up: species or system Bacteria
Escherichia coli [9] = assay: Inhibition of NDM-1/CMY-6/OXA-1 in Escherichia coli CDC-0055 assessed as meropenem antibacterial activity at 4 ug/ml after 16 to 20 hrs by CLSI-based microbroth dilution method (reference value: […] ug/ml)
Klebsiella pneumoniae [10] = assay: Inhibition of VIM-27/CTX-M-15/SHV-11/OXA-1 in Klebsiella pneumoniae CDC-0040 assessed as cefepime antibacterial activity at 8 ug/ml after 16 to 20 hrs by CLSI-based microbroth dilution method
[11] = Inhibition of bacterial AmpC using nitrocefin as substrate preincubated for 15 mins followed by susbtrate addition and measured after 10 mins by spectrophotometric method; set-up: species or system Bacteria
[12] = Inhibition of bacterial CTX-M-15 using cefotaxime as substrate preincubated for 15 mins followed by susbtrate addition and measured after 10 mins by spectrophotometric method; set-up: species or system Bacteria
Escherichia coli [13] = assay: Inhibition of NDM-1/CMY-6/OXA-1 in Escherichia coli CDC-0055 assessed as piperacillin antibacterial activity at 16 ug/ml after 16 to 20 hrs by CLSI-based microbroth dilution method
Procedure, shortened: (§1)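 MDR β-lactamase-producing Gram-negative clinical isolates. […] MIC was reported as the inhibitor concentration that restores the partner's antibacterial activity.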

Escherichia coli [14] = assay: Inhibition of NDM-1/CMY-6/OXA-1 in Escherichia coli CDC-0055 assessed as cefepime antibacterial activity at 8 ug/ml after 16 to 20 hrs by CLSI-based microbroth dilution method; procedure, shortened: as §1
Pseudomonas aeruginosa [15] = assay: Inhibition of KPC-2/PDC-42 in Pseudomonas aeruginosa CDC-0356 assessed as piperacillin antibacterial activity at 16 ug/ml after 16 to 20 hrs by CLSI-based microbroth dilution method (Rvb > […] ug/ml)
[16] = Inhibition of bacterial KPC-2 using imipenem as substrate preincubated for 15 mins followed by susbtrate addition and measured after 10 mins by spectrophotometric method; set-up: species or system Bacteria
Pseudomonas aeruginosa [17] = assay: Inhibition of VIM in Pseudomonas aeruginosa CDC-0457 assessed as meropenem antibacterial activity at 4 ug/ml after 16 to 20 hrs by CLSI-based microbroth dilution method
Klebsiella pneumoniae [18] = assay: Inhibition of KPC-2/SHV12/TEM-1 in Klebsiella pneumoniae CDC-0361 assessed as cefepime antibacterial activity at 8 ug/ml after 16 to 20 hrs by CLSI-based microbroth dilution method (reference value: […] ug/ml)
Pseudomonas aeruginosa [19] = assay: Inhibition of KPC-2/PDC-42 in Pseudomonas aeruginosa CDC-0356 assessed as meropenem antibacterial activity at 4 ug/ml after 16 to 20 hrs by CLSI-based microbroth dilution method (reference value: […] ug/ml)
Klebsiella pneumoniae [20] = assay: Inhibition of VIM-27/CTX-M-15/SHV-11/OXA-1 in Klebsiella pneumoniae CDC-0040 assessed as piperacillin antibacterial activity at 16 ug/ml after 16 to 20 hrs by CLSI-based microbroth dilution method
[21] = Inhibition of bacterial OXA-1 using nitrocefin as substrate preincubated for 15 mins followed by susbtrate addition and measured after 10 mins by spectrophotometric method; set-up: species or system Bacteria
Pseudomonas aeruginosa [22] = assay: Inhibition of VIM in Pseudomonas aeruginosa CDC-0457 assessed as cefepime antibacterial activity at 8 ug/ml after 16 to 20 hrs by CLSI-based microbroth dilution method
Pseudomonas aeruginosa [23] = assay: Inhibition of VIM in Pseudomonas aeruginosa CDC-0457 assessed as piperacillin antibacterial activity at 16 ug/ml after 16 to 20 hrs by CLSI-based microbroth dilution method
Escherichia coli [24] = assay: Inhibition of NDM in Escherichia coli CDC-0452 assessed as piperacillin antibacterial activity at 16 ug/ml after 16 to 20 hrs by CLSI-based microbroth dilution method (Rvb > […] ug/ml)
[25] = test system: Klebsiella pneumoniae ATCC BAA-1705; assay: Inhibition of KPC-2 in Klebsiella pneumoniae ATCC BAA 1705 assessed as piperacillin antibacterial activity at 16 ug/ml after 16 to 20 hrs by CLSI-based microbroth dilution method (Rvb > […] ug/ml)
Klebsiella pneumoniae [26] = assay: Inhibition of OXA-232/OXA-9/TEM-1A/CTX-M-15/OXA-1 in Klebsiella pneumoniae CDC-0066 assessed as piperacillin antibacterial activity at 16 ug/ml after 16 to 20 hrs by CLSI-based microbroth dilution method (Rvb > […] ug/ml)
[27] = Inhibition of bacterial OXA-48 using nitrocefin as substrate preincubated for 15 mins followed by susbtrate addition and measured after 10 mins by spectrophotometric method; set-up: species or system Bacteria
Escherichia coli [28] = assay: Inhibition of NDM in Escherichia coli CDC-0452 assessed as cefepime antibacterial activity after 16 to 20 hrs by CLSI-based microbroth dilution method (reference value: […] ug/ml)
Klebsiella pneumoniae [29] = assay: Inhibition of KPC-2/SHV12/TEM-1 in Klebsiella pneumoniae CDC-0361 assessed as piperacillin antibacterial activity at 16 ug/ml after 16 to 20 hrs by CLSI-based microbroth dilution method (Rvb > […] ug/ml)
[30] = Inhibition of bacterial VIM-2 using nitrocefin as substrate preincubated for 15 mins followed by susbtrate addition and measured after 10 mins by spectrophotometric method; set-up: species or system Bacteria
Procedure, shortened: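 Purified β-lactamase inhibition. IC50 values are the average of duplicates unless otherwise indicated.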

Klebsiella pneumoniae [31] = assay: Inhibition of OXA-232/OXA-9/TEM-1A/CTX-M-15/OXA-1 in Klebsiella pneumoniae CDC-0066 assessed as meropenem antibacterial activity at 4 ug/ml after 16 to 20 hrs by CLSI-based microbroth dilution method (reference value: […] ug/ml)
Klebsiella pneumoniae [32] = assay: Inhibition of KPC-2/SHV12/TEM-1 in Klebsiella pneumoniae CDC-0361 assessed as meropenem antibacterial activity at 4 ug/ml after 16 to 20 hrs by CLSI-based microbroth dilution method (reference value: […] ug/ml)
Klebsiella pneumoniae [33] = assay: Inhibition of VIM-27/CTX-M-15/SHV-11/OXA-1 in Klebsiella pneumoniae CDC-0040 assessed as meropenem antibacterial activity at 4 ug/ml after 16 to 20 hrs by CLSI-based microbroth dilution method
[34] = AUC (infinity) in mouse at 10 mg/kg, iv after 1 to 6 hrs by LC-MS/MS analysis; type: ADME, organism-based; set-up: dose 10 mg/kg, time infinity, route intravenous; conditions: in vivo

Q: What does the source list for `O=C(O)C[C@@H]1CC[C@H](NC(=O)Cc2cccs2)B(O)O1` [VABORBACTAM]?
A: pIC50 [1]: < 4.00; pIC50 [2]: 6.36; MIC (Pseudomonas aeruginosa [3]): > 16 µg/mL; pIC50 [4]: < 4.00; MIC (Escherichia coli [5]): > 16 µg/mL; MIC [6]: 0.03 µg/mL (≈ 0.101 µM); MIC (Klebsiella pneumoniae [7]): > 16 µg/mL; pIC50 [8]: 6.66; MIC (Escherichia coli [9]): > 16 µg/mL; MIC (Klebsiella pneumoniae [10]): > 16 µg/mL; pIC50 [11]: 7.05; pIC50 [12]: 6.38; MIC (Escherichia coli [13]): > 16 µg/mL; MIC (Escherichia coli [14]): > 16 µg/mL; MIC (Pseudomonas aeruginosa [15]): > 16 µg/mL; pIC50 [16]: 7.00; MIC (Pseudomonas aeruginosa [17]): > 16 µg/mL; MIC (Klebsiella pneumoniae [18]): > 16 µg/mL; MIC (Pseudomonas aeruginosa [19]): 8 µg/mL (≈ 26.9 µM); MIC (Klebsiella pneumoniae [20]): > 16 µg/mL; pIC50 [21]: 5.10; MIC (Pseudomonas aeruginosa [22]): > 16 µg/mL; MIC (Pseudomonas aeruginosa [23]): > 16 µg/mL; MIC (Escherichia coli [24]): > 16 µg/mL; MIC [25]: > 16 µg/mL; MIC (Klebsiella pneumoniae [26]): > 16 µg/mL; pIC50 [27]: 4.41; MIC (Escherichia coli [28]): > 16 µg/mL; MIC (Klebsiella pneumoniae [29]): > 16 µg/mL; pIC50 [30]: < 4.00; MIC (Klebsiella pneumoniae [31]): > 16 µg/mL; MIC (Klebsiella pneumoniae [32]): 0.06 µg/mL (≈ 0.202 µM); MIC (Klebsiella pneumoniae [33]): > 16 µg/mL

Q: Which AUC(0-inf) [34] does the source give for `CO/N=C(\C(=O)N[C@@H]1C(=O)N2C(C(=O)[O-])=C(C[N+]3(C)CCCC3)CS[C@H]12)c1csc(N)n1` here?
A: 15800 ng·h/mL
